Source: ChEMBL document CHEMBL2311325, “New structure-activity relationship studies in a series of N,N-bis(cyclohexanol)amine aryl esters as potent reversers of P-glycoprotein-mediated multidrug resistance (MDR)” (Bioorg Med Chem, 2013)

Key:
K562 [1] = assay: Reversal fold, ratio of doxorubicin IC50 for doxorubicin-resistant human K562 cells in absence of compound to doxorubicin IC50 for doxorubicin-resistant human K562 cells in presence of 0.1 uM of compound; assay type: functional
Procedure, shortened: (§1)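 K562/DOX cells seeded at 3000 cells/well and exposed to doxorubicin (0.001-10 µM) with or without modulator (0.1 or 1.0 µM; DMSO stocks diluted in complete medium) for 72 h at 37 °C, 5% CO2. Viability read by MTT (3 h, DMSO solubilization, 540 nm). Doxorubicin IC50 taken from plotted curves. RF = IC50 without modulator / IC50 with modulator. Quadruplicate cultures.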

K562 [2] = assay: Reversal fold, ratio of doxorubicin IC50 for doxorubicin-resistant human K562 cells in absence of compound to doxorubicin IC50 for doxorubicin-resistant human K562 cells in presence of 1 uM of compound; assay type: functional; procedure, shortened: as §1
K562 [3] = assay: Cytotoxicity against human doxorubicin-resistant K562 cells at 1 uM after 72 hrs by MTT assay; assay type: cell-based; conditions: k562, 72 h
Procedure, shortened: (§2)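 Intrinsic cytotoxicity of compound alone (no doxorubicin) tested at 1.0 µM on K562 and K562/DOX cells. Cells in exponential growth (3-5 × 10^5 cells/mL) seeded at 3000 cells/well and incubated 72 h at 37 °C, 5% CO2. MTT added for a further 3 h, formazan dissolved in DMSO, absorbance read at 540 nm. Quadruplicate cultures.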

K562 [4] = assay: Cytotoxicity against human K562 cells at 1 uM after 72 hrs by MTT assay; assay type: cell-based; conditions: k562, 72 h; procedure, shortened: as §2
P-glycoprotein (ABCB1) = P-glycoprotein (ABCB1) (Homo sapiens, UniProt P08183); assay: Inhibition of P-glycoprotein in human doxorubicin-resistant K562 cells assessed as maximal increase of pirarubicin accumulation by spectrofluorometric analysis relative to control; assay type: cell-based; conditions: probe pirarubicin
[5] = target: ATP-dependent translocase ABCB1 (Homo sapiens, UniProt P08183); assay: Inhibition of P-glycoprotein in human doxorubicin-resistant K562 cells assessed as half maximal increase of pirarubicin accumulation by spectrofluorometric analysis; assay type: cell-based
Chain of ATP-dependent translocase ABCB1 (P08183 whole entry): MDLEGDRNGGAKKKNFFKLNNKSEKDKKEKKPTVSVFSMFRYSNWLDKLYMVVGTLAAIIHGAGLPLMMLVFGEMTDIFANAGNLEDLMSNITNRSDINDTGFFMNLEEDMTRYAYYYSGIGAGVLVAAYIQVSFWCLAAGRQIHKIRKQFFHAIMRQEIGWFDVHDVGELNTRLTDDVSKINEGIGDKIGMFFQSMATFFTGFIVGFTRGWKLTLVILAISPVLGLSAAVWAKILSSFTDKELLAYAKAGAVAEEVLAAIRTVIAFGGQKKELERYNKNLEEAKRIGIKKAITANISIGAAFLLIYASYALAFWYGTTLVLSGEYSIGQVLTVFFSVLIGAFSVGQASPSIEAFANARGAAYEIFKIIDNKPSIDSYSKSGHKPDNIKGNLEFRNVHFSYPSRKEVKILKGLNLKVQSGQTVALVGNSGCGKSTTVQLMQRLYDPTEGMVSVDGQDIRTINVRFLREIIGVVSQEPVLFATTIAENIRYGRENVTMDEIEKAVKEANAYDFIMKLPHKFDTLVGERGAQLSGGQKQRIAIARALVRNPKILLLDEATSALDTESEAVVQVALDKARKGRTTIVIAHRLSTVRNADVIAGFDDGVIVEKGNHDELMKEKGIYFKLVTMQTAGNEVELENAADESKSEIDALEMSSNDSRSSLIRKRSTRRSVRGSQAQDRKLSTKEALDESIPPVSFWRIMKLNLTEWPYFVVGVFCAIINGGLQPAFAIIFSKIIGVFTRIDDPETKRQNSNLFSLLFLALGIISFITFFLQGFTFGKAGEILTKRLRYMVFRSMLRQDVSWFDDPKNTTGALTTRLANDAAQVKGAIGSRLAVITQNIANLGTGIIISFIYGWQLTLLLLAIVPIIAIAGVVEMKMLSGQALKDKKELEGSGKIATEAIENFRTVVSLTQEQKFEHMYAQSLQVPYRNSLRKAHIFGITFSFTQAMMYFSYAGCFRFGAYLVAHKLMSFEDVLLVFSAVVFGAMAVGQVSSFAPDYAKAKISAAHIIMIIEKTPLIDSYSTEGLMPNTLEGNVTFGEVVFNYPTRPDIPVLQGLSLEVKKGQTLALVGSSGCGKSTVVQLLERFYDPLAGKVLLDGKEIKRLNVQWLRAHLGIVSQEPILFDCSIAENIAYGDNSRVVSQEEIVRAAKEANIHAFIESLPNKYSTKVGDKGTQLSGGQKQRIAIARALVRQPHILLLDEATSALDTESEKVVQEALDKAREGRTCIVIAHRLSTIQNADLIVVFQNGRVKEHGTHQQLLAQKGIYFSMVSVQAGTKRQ

Chain of P-glycoprotein (ABCB1) (P08183 whole entry): as above

SMILES | Ratio IC50 (K562 [1]) | Ratio IC50 (K562 [2]) | Activity (K562 [3]) | Activity (K562 [4]) | Emax (P-glycoprotein (ABCB1)) [%] | IC50 [5] [nM]
COc1cc(C#CC(=O)O[C@H]2CC[C@H](N(C)[C@H]3CC[C@@H](OC(=O)c4cc(OC)c(OC)c(OC)c4)CC3)CC2)cc(OC)c1OC (mixture of isomers) | 1.6 | 1.5 | Non-toxic | Non-toxic | 98 | 80
COc1ccc(C(C#N)(CCCNCc2c3ccccc3cc3ccccc23)C(C)C)cc1OC (centres undefined) |  |  |  |  | 70 | 
COc1cc(C#CC(=O)O[C@H]2CC[C@@H](N(C)[C@H]3CC[C@@H](OC(=O)C4c5ccccc5-c5ccccc54)CC3)CC2)cc(OC)c1OC |  |  |  |  | 89 | 50
COc1cc(/C=C/C(=O)O[C@H]2CC[C@@H](N(C)[C@H]3CC[C@H](OC(=O)C4c5ccccc5-c5ccccc54)CC3)CC2)cc(OC)c1OC (mixture of isomers) | 2.3 | 5 | Non-toxic | Non-toxic | 81 | 80
COc1ccc(C(C#N)(CCC(=O)O[C@H]2CC[C@@H](N(C)[C@H]3CC[C@H](OC(=O)/C=C/c4cc(OC)c(OC)c(OC)c4)CC3)CC2)C(C)C)cc1OC (mixture of isomers) | 3 | 10.7 | Non-toxic | Non-toxic | 89 | 80
COc1ccc(C(C(=O)O[C@H]2CC[C@H](N(C)[C@H]3CC[C@@H](OC(=O)C#Cc4cc(OC)c(OC)c(OC)c4)CC3)CC2)c2ccc(OC)cc2)cc1 (mixture of isomers) |  |  |  |  | 76 | 130
COc1cc(/C=C/C(=O)O[C@H]2CC[C@H](N(C)[C@H]3CC[C@@H](OC(=O)c4cc(OC)c(OC)c(OC)c4)CC3)CC2)cc(OC)c1OC (mixture of isomers) |  | 7.7 |  |  | 85 | 92
COc1cc(C#CC(=O)O[C@H]2CC[C@H](N(C)[C@H]3CC[C@H](OC(=O)c4cc(OC)c(OC)c(OC)c4)CC3)CC2)cc(OC)c1OC | 0.6 | 1.9 | Non-toxic | Non-toxic | 99 | 70
COc1cc(/C=C/C(=O)O[C@H]2CC[C@@H](N(C)[C@H]3CC[C@@H](OC(=O)C4c5ccccc5-c5ccccc54)CC3)CC2)cc(OC)c1OC |  |  |  |  | 90 | 180
COc1cc(CCC(=O)O[C@H]2CC[C@H](N(C)[C@H]3CC[C@@H](OC(=O)c4cc(OC)c(OC)c(OC)c4)CC3)CC2)cc(OC)c1OC (mixture of isomers) |  |  |  |  | 75 | 630
COc1ccc(C(C#N)(CCC(=O)O[C@H]2CC[C@@H](N(C)[C@H]3CC[C@@H](OC(=O)/C=C/c4cc(OC)c(OC)c(OC)c4)CC3)CC2)C(C)C)cc1OC (some centres undefined) |  |  |  |  | 99 | 150
COc1ccc(C(C(=O)O[C@H]2CC[C@@H](N(C)[C@H]3CC[C@@H](OC(=O)C#Cc4cc(OC)c(OC)c(OC)c4)CC3)CC2)c2ccc(OC)cc2)cc1 (mixture of isomers) |  |  |  |  | 94 | 120
COc1cc(/C=C/C(=O)O[C@H]2CC[C@H](N(C)[C@H]3CC[C@H](OC(=O)C4c5ccccc5-c5ccccc54)CC3)CC2)cc(OC)c1OC | 2 | 2.9 | Non-toxic | Non-toxic | 94 | 75
COc1cc(C#CC(=O)O[C@H]2CC[C@H](N(C)[C@H]3CC[C@@H](OC(=O)C4c5ccccc5-c5ccccc54)CC3)CC2)cc(OC)c1OC (mixture of isomers) |  |  |  |  | 91 | 290
COc1cc(/C=C/C(=O)O[C@H]2CC[C@@H](N(C)[C@H]3CC[C@H](OC(=O)c4cc(OC)c(OC)c(OC)c4)CC3)CC2)cc(OC)c1OC |  | 20.3 |  |  | 98 | 12
COc1cc(C#CC(=O)O[C@H]2CC[C@@H](N(C)[C@H]3CC[C@H](OC(=O)c4cc(OC)c(OC)c(OC)c4)CC3)CC2)cc(OC)c1OC (mixture of isomers) | 2 | 8.5 | Non-toxic | Non-toxic | 99 | 20
COc1cc(C#CC(=O)O[C@H]2CC[C@H](N(C)[C@H]3CC[C@H](OC(=O)C4c5ccccc5-c5ccccc54)CC3)CC2)cc(OC)c1OC |  |  |  |  | 77 | 500
COc1cc(/C=C/C(=O)O[C@H]2CC[C@H](N(C)[C@H]3CC[C@H](OC(=O)c4cc(OC)c(OC)c(OC)c4)CC3)CC2)cc(OC)c1OC |  | 9.2 |  |  | 81 | 320
COc1cc(C#CC(=O)O[C@H]2CC[C@@H](N(C)[C@H]3CC[C@H](OC(=O)C4c5ccccc5-c5ccccc54)CC3)CC2)cc(OC)c1OC (mixture of isomers) |  |  |  |  | 96 | 120
COc1ccc(C(C#N)(CCC(=O)O[C@H]2CC[C@H](N(C)[C@H]3CC[C@H](OC(=O)/C=C/c4cc(OC)c(OC)c(OC)c4)CC3)CC2)C(C)C)cc1OC (some centres undefined) |  |  |  |  | 99 | 140
COc1ccc(C(C#N)(CCC(=O)O[C@H]2CC[C@H](N(C)[C@H]3CC[C@@H](OC(=O)/C=C/c4cc(OC)c(OC)c(OC)c4)CC3)CC2)C(C)C)cc1OC (mixture of isomers) |  |  |  |  | 88 | 240
COc1cc(/C=C/C(=O)O[C@H]2CC[C@H](N(C)[C@H]3CC[C@@H](OC(=O)C4c5ccccc5-c5ccccc54)CC3)CC2)cc(OC)c1OC (mixture of isomers) |  |  |  |  | 99 | 150
COc1cc(/C=C/C(=O)O[C@H]2CC[C@@H](N(C)[C@H]3CC[C@@H](OC(=O)c4cc(OC)c(OC)c(OC)c4)CC3)CC2)cc(OC)c1OC |  | 9.8 |  |  | 80 | 30
COc1ccc(C(C(=O)O[C@H]2CC[C@@H](N(C)[C@H]3CC[C@H](OC(=O)C#Cc4cc(OC)c(OC)c(OC)c4)CC3)CC2)c2ccc(OC)cc2)cc1 (mixture of isomers) |  |  |  |  | 99 | 20
COc1cc(CCC(=O)O[C@H]2CC[C@H](N(C)[C@H]3CC[C@H](OC(=O)c4cc(OC)c(OC)c(OC)c4)CC3)CC2)cc(OC)c1OC |  |  |  |  | 76 | 610
COc1cc(CCC(=O)O[C@H]2CC[C@@H](N(C)[C@H]3CC[C@@H](OC(=O)c4cc(OC)c(OC)c(OC)c4)CC3)CC2)cc(OC)c1OC |  |  |  |  | 76 | 1100
COc1cc(C#CC(=O)O[C@H]2CC[C@@H](N(C)[C@H]3CC[C@@H](OC(=O)c4cc(OC)c(OC)c(OC)c4)CC3)CC2)cc(OC)c1OC | 2.3 | 4.5 | Non-toxic | Non-toxic | 99 | 70
COc1ccc(C(C(=O)O[C@H]2CC[C@H](N(C)[C@H]3CC[C@H](OC(=O)C#Cc4cc(OC)c(OC)c(OC)c4)CC3)CC2)c2ccc(OC)cc2)cc1 |  |  |  |  | 74 | 140
COc1cc(CCC(=O)O[C@H]2CC[C@@H](N(C)[C@H]3CC[C@H](OC(=O)c4cc(OC)c(OC)c(OC)c4)CC3)CC2)cc(OC)c1OC (mixture of isomers) |  |  |  |  | 77 | 350
